# Lmaj promast: reduces viability of Leishmania major promastigotes; resazurin fluorescence viability; inhibition, % at 10 µM; 200,000 tested, 9% active; AID 1063; in the data active = inhibition above about 50%;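 also: promastigotes grown with compound for 44 hours at 28 °C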
# PMI act satM6P: PMI (human) activation, high substrate. P34949. coupled PMI enzyme assay, resazurin fluorescence, 20 min; hits give high values; 1 = untreated enzyme, 0 = substrate-free blank. activation factor at 20 µM. 190,000 tested, 0.34% active. AID 1216;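 active = activation factor of 2 or more at 20 µM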
# Target sequence (P34949 whole entry, looked up): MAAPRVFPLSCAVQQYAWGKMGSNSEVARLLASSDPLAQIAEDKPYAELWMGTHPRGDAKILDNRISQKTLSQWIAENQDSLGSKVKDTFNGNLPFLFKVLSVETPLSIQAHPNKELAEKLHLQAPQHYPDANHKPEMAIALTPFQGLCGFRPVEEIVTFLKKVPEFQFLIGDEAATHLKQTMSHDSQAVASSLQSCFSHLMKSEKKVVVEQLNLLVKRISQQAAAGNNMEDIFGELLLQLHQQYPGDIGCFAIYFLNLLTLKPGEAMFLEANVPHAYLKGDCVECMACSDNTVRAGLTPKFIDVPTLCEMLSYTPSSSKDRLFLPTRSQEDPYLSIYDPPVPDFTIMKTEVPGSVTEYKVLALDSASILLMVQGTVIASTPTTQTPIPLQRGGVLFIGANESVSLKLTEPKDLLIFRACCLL
#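 assay system = human phosphomannose isomerase with PGI, G6PDH, diaphorase coupling enzymes | quantity = 15 ng/mL PMI | incubation = enzyme reaction with compound 20 min at room temperature | medium = HEPES pH 7.4 buffer with MgCl2 and Tween-20 | compound dosing = one concentration, 20 µM, in 1% DMSO | measured by = Diaphorase-driven resazurin-to-resorufin fluorescence, excitation 544, emission 590 nm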
# Diaph act CS: activates diaphorase or chemically reduces, flagging diaphorase assay artifacts; Diaphorase/resazurin coupled assay, resorufin fluorescence, 16 min; hits give high values; 1 = vehicle wells, 0 = NADH-free wells; activation factor at 20 µM; 190,000 tested, 0.005% active; AID 1229;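 active = diaphorase activity raised at least twofold by the compound at 20 µM; inactive = activation factor below 2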
#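 Material: purified diaphorase enzyme from Clostridium kluyveri; Also added: 0.114 mM NADH and 0.1 mM resazurin, final amounts; Doses: single compound dose of 20 µM, 1% DMSO final; Times: 16 min enzyme reaction, ambient temperature; Detection: resorufin fluorescence, excitation 544 nm, emission 590 nm; Measure: increased resorufin signal from activators or reducing compounds.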
# WT yeast gro inh: growth inhibition of WT yeast, mitochondrial fusion screen. mitochondrial fusion phenotypic screen, WT strain. AID 1362. inhibition, % at 10 µM. 190,000 tested, 2.1% active; in the data active = inhibition above about 58%; tested in S. cerevisiae
# PMI act: increases human mannose-6-phosphate isomerase activity; purified human PMI, coupled resazurin fluorescence, 20 min; hits give high values; 1 = vehicle control, 0 substrate-free wells; P34949; activation factor at 20 µM; 190,000 tested, 0.005% active;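 active = activation factor of 2 or more at 20 µM, relative to plate controls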
# Starred values were filed as active, the others as inactive; . = no result shown; ! = a repeat was not active. Most compounds without a hit are left out; they make up all but 10% or so of the library.
SMILES,Lmaj promast,PMI act satM6P,Diaph act CS,WT yeast gro inh,PMI act
CC(=O)Nc1ccc(S(=O)(=O)NC2=C(N3CCN(Cc4ccccc4)CC3)C(=O)c3ccccc3C2=O)cc1,99.5*,1.6,0.8,19.2,1.2
O=C1C2=C(C(c3ccccc3)=NCCN2)C(c2cccc([N+](=O)[O-])c2)N1c1ccccc1 (centres undefined),-2.0,1,0.9,8.5,1.1
S=C(NCc1ccccc1)NC1CCCc2ccccc21 (centres undefined),23.0,1,0.9,71.6*,1
CC(C)Cc1nnc(NC(=O)CCc2c[nH]c3ccccc23)s1,-12.3,1,0.8,-24.6,0.9
CC1CC(C)CN(CCOc2cccc(Cl)c2Cl)C1 (centres undefined),90.7*,1.1,0.9,44.1,1
CCOC(=O)C1CCN(CCC(=O)Nc2ccc(F)cc2)CC1,70.1*,1,1,-13.3,1
O=C(Nc1ncc2c(n1)CC(c1ccco1)CC2=O)c1ccccc1 (centres undefined),1.4,1,0.9,70.1*,0.9
N=C(N)Cc1ccccc1Sc1ccccc1,98.1*,1.1,1,1.7,1
O=C1C2CCCN2C(=O)N1CCN1CCN(c2ccccc2)CC1 (centres undefined),61.2*,1.1,0.9,-5.6,1.1
C/C(CCC(C)C)=N\Nc1cc(C)c2ccccc2n1,67.2*,0.8,0.9,11.3,0.9
CC(C)CSC1=NSC2=NC(=O)/C(=C\c3coc4ccccc4c3=O)C(=N)N12,-12.8,2*,0.7,13.8,1.6
CCCCNC(=O)c1onc(CSc2ccc(Cl)cc2)c1C(=O)O,-11.3,1.1,0.9,-14.2,1.1
Cc1cc(C)c(S(=O)(=O)N(C2=NCCS2)S(=O)(=O)c2c(C)cc(C)cc2C)c(C)c1,98.2*,1,0.8,10.5,1
O=S(=O)(Cc1ccccc1)NCC1CCCO1 (centres undefined),-10.1,1,0.9,-0.9,1
CC(C)C(NC(=O)C(Cc1ccccc1)NC(=O)OCc1ccccc1)C(=O)O (centres undefined),29.0,0.9,0.8,3.9,0.9
Cc1occc1C(=O)Nc1ccc(Br)cc1F,-1.7,0.9,0.8,-2.2,0.8
c1ccc(-c2n[nH]c3ccccc23)cc1,-0.8,1,0.9,7.8,0.9
OC(COc1ccc2ccccc2c1Cl)CN1CCOCC1 (centres undefined),91.9*,0.9,0.8,-18.2,0.9
COc1cccc2sc(Nc3nnc(-c4ccccc4Cl)o3)nc12,97.4*,1.1,1,8.6,1.1
COCCn1c(C)cc(C(=O)COC(=O)c2ccc[nH]c2=O)c1C,57.2*,1,0.9,-16.0,0.8
CC1=C(C(=O)Nc2ccccc2)C(c2ccncc2)C(C#N)=C(SCC(=O)NC(C)C)N1 (centres undefined),89.0*,1.6,1,-6.9,1.3
CCC(C)NCCCCOc1ccc(Cl)cc1C (centres undefined),97.3*,1.1,1,6.8,1.1
N=C1C(c2nc3ccccc3s2)=C(O)CN1c1ccccc1,7.1,1,1.1,2.5,1
COc1ccccc1N(CC(O)Cn1ccnc1C)S(=O)(=O)c1ccccc1 (centres undefined),12.5,1,1,-3.9,1.1
c1ccc(-c2nc3ccccc3[nH]2)nc1,-2.4,0.8,0.9,18.1,0.9
SMILES,Lmaj promast,PMI act satM6P,Diaph act CS,WT yeast gro inh,PMI act
CN1/C(=C\C(=O)CSc2ncn[nH]2)C(C)(C)c2ccccc21,-4.4,1,0.9,11.8,0.5
COc1ccc2c(C=Nc3c(C)n(C)n(-c4ccccc4)c3=O)c(O)n(Cc3ccco3)c(=O)c2c1,75.6*!,0.9,0.8,5.9,1
CCOC(=O)c1cc2c(=O)n3ccccc3nc2n(CCOC)c1=NC(=O)c1c(-c2c(F)cccc2Cl)noc1C,67.1*,0.9,0.7,49.9,1
O=C(Nn1c(-c2ccc(Br)cc2)nc2ccccc2c1=O)c1ccncc1,-1.8,1,1,12.3,1.1
Cc1cc(/C=N/n2cnnc2)c(C)n1-c1ccc(OCc2ccc(Cl)cc2Cl)cc1,97.6*,0.9,0.9,79.9,0.8
O=C(CCCCCN1C(=O)c2ccccc2C1=O)Nc1ccc(S(=O)(=O)N2CCCCC2)cc1,34.9,0.9,0.7,67.8*,0.9
COc1ccc2c(c1OC)C(=O)OC2C1c2c(cc3c(c2OC)OCO3)CCN1C (centres undefined),4.7,1.1,0.7,-4.7,1.1

# Screens: PubChem, several laboratories
